Reference: ChEMBL document CHEMBL2346664, “Synthesis, characterization and in vitro anticancer evaluation of novel 1,2,4-triazolin-3-one derivatives” (2013)

Legend:
Type in all cases: functional
NCI-H23 [1] = test: Growth inhibition of human NCI-H23 cells assessed as cell growth at 10 '-5 M after 48 hrs by sulforhodamine B assay; conditions: NCI-H23, 48 h, read-out: Activity
SF-268 [2] = test: Growth inhibition of human SF268 cells assessed as cell growth at 10 '-7 M after 48 hrs by sulforhodamine B assay; conditions: SF-268, 48 h, read-out: Activity
CAKI-1 [3] = test: Growth inhibition of human CAKI-1 cells assessed as cell growth at 10 '-5 M after 48 hrs by sulforhodamine B assay; conditions: CAKI-1, 48 h, read-out: Activity
In short: (§1)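 Percent growth at each of the five concentrations of the 48 h continuous-exposure NCI SRB screen. Drug stocks were in DMSO at 400× the top final concentration and diluted in medium with gentamicin. Growth was calculated as [(Ti-Tz)/(C-Tz)]×100 when Ti ≥ Tz, or [(Ti-Tz)/Tz]×100 when Ti < Tz. Tz plates were fixed at drug addition; untreated wells served as control. Absorbance was read at 515 nm.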

COLO 205 = test: Growth inhibition of human COLO205 cells assessed as cell growth at 10 '-7 M after 48 hrs by sulforhodamine B assay; conditions: COLO 205, 48 h, read-out: Activity
SF-268 [4] = test: Growth inhibition of human SF268 cells after 48 hrs by sulforhodamine B assay; conditions: SF-268, 48 h
NCI-H23 [5] = test: Growth inhibition of human NCI-H23 cells assessed as cell growth at 10 '-8 M after 48 hrs by sulforhodamine B assay; conditions: NCI-H23, 48 h, read-out: Activity
SF-295 = test: Growth inhibition of human SF295 cells assessed as cell growth at 10 '-7 M after 48 hrs by sulforhodamine B assay; conditions: SF-295, 48 h, read-out: Activity
[6] = Growth inhibition of human […] cells assessed as growth inhibition at 10 uM after 48 hrs by sulforhodamine B assay; conditions: read-out: GI
In short: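 Percent growth inhibition from the single 10^-5 M NCI-60 screen, reported as 100 minus growth percent. Growth percent was measured after 48 h drug exposure at 37 °C, 5% CO2, using TCA fixation, SRB staining and absorbance at 515 nm, against untreated controls and time-zero plates.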

SF-268 [7] = test: Growth inhibition of human SF268 cells assessed as cell growth at 10 '-8 M after 48 hrs by sulforhodamine B assay; conditions: SF-268, 48 h, read-out: Activity
SR = test: Growth inhibition of human SR cells assessed as cell growth at 10 '-4 M after 48 hrs by sulforhodamine B assay; conditions: read-out: Activity
NCI-H460 = test: Growth inhibition of human NCI-H460 cells after 48 hrs by sulforhodamine B assay; conditions: NCI-H460, 48 h
Malme-3M = test: Growth inhibition of human MALME-3M cells after 48 hrs by sulforhodamine B assay
In short: (§2)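 NCI 60-cell-line five-dose screen. Cells were plated at 5,000–40,000/well by doubling time and grown 24 h at 37 °C, 5% CO2. Time-zero plates were TCA-fixed. Drug from DMSO stock was tested at 0.01, 0.1, 1, 10 and 100 µM final for 48 h continuous exposure. Read-out was SRB at 515 nm. GI50 is the concentration giving 50% reduction in net protein increase versus untreated control.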

M14 = test: Growth inhibition of human M14 cells assessed as cell growth at 10 '-4 M after 48 hrs by sulforhodamine B assay; conditions: M14, 48 h, read-out: Activity
BT-549 = test: Growth inhibition of human BT549 cells assessed as cell growth at 10 '-8 M after 48 hrs by sulforhodamine B assay; conditions: BT-549, 48 h, read-out: Activity; in short: as §1
HL-60(TB) = test: Growth inhibition of human HL-60(TB) cells assessed as cell growth at 10 '-5 M after 48 hrs by sulforhodamine B assay; conditions: HL-60, 48 h, read-out: Activity
In short: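 Five-dose NCI protocol with final concentrations of 0.01–100 µM and drug diluted from a DMSO stock (400× the top concentration) in medium with gentamicin. Cells were pre-incubated 24 h, then exposed 48 h at 37 °C. Suspension cells were fixed with 16% final TCA, SRB-stained and read at 515 nm. Percentage growth at each level was [(Ti−Tz)/(C−Tz)]×100, or [(Ti−Tz)/Tz]×100 when Ti < Tz.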

U-251 [8] = test: Growth inhibition of human U251 cells assessed as cell growth at 10 '-5 M after 48 hrs by sulforhodamine B assay; conditions: U-251, 48 h, read-out: Activity
MDA-MB-468 = test: Growth inhibition of human MDA-MB-468 cells assessed as cell growth at 10 '-8 M after 48 hrs by sulforhodamine B assay; conditions: MDA-MB-468, 48 h, read-out: Activity
HT-29 [9] = test: Growth inhibition of human HT-29 cells assessed as growth inhibition at 10 uM after 48 hrs by sulforhodamine B assay; conditions: HT-29, 48 h, read-out: GI
RPMI-8226 = test: Growth inhibition of human RPMI8226 cells assessed as cell growth at 10 '-4 M after 48 hrs by sulforhodamine B assay; conditions: RPMI-8226, 48 h, read-out: Activity
SNB-75 = test: Growth inhibition of human SNB75 cells assessed as cell growth at 10 '-8 M after 48 hrs by sulforhodamine B assay; conditions: SNB-75, 48 h, read-out: Activity
HT-29 [10] = test: Growth inhibition of human HT-29 cells assessed as cell growth at 10 '-8 M after 48 hrs by sulforhodamine B assay; conditions: HT-29, 48 h, read-out: Activity
CAKI-1 [11] = test: Growth inhibition of human CAKI-1 cells assessed as cell growth at 10 '-6 M after 48 hrs by sulforhodamine B assay; conditions: CAKI-1, 48 h, read-out: Activity; in short: as §1
[12] = Growth inhibition of human NCI-ADR-RES cells assessed as cell growth at 10 '-6 M after 48 hrs by sulforhodamine B assay; conditions: read-out: Activity
U-251 [13] = test: Growth inhibition of human U251 cells assessed as growth inhibition at 10 uM after 48 hrs by sulforhodamine B assay; conditions: U-251, 48 h, read-out: GI
SF-539 = test: Growth inhibition of human SF539 cells assessed as growth inhibition at 10 uM after 48 hrs by sulforhodamine B assay; conditions: SF-539, 48 h, read-out: GI
OVCAR-3 = test: Growth inhibition of human OVCAR3 cells assessed as cell growth at 10 '-7 M after 48 hrs by sulforhodamine B assay; conditions: OVCAR-3, 48 h, read-out: Activity
OVCAR-5 = test: Growth inhibition of human OVCAR5 cells assessed as cell growth at 10 '-4 M after 48 hrs by sulforhodamine B assay; conditions: OVCAR-5, 48 h, read-out: Activity
HT-29 [14] = test: Growth inhibition of human HT-29 cells assessed as cell growth at 10 '-4 M after 48 hrs by sulforhodamine B assay; conditions: HT-29, 48 h, read-out: Activity
NCI-H23 [15] = test: Growth inhibition of human NCI-H23 cells after 48 hrs by sulforhodamine B assay; conditions: NCI-H23, 48 h; in short: as §2
[16] = read-out: LD50 (the source's name)

Cc1cc(=O)oc2cc(OCCn3c(C)nn(-c4ccc(Cl)cc4)c3=O)ccc12
growth at 10 µM (NCI-H23 [1]): 32% | growth at 0.1 µM (SF-268 [2]): 99% | growth at 10 µM (CAKI-1 [3]): 54% | growth at 0.1 µM (COLO 205): 102% | GI50 (SF-268 [4]): 1360 nM | TGI (SF-268 [4]): > 1000 nM | CC50 (SF-268 [4]; [16]): > 1000 nM | growth at 0.01 µM (NCI-H23 [5]): 98% | growth at 0.1 µM (SF-295): 85% | inhibition of growth at 10 µM [6]: 67.1% | growth at 0.01 µM (SF-268 [7]): 104% | growth at 100 µM (SR): -13% | GI50 (NCI-H460): 2800 nM | TGI (NCI-H460): > 1000 nM | CC50 (NCI-H460; [16]): > 1000 nM | GI50 (Malme-3M): 3850 nM | TGI (Malme-3M): > 1000 nM | CC50 (Malme-3M; [16]): > 1000 nM | growth at 100 µM (M14): 28% | growth at 0.01 µM (BT-549): 105% | growth at 10 µM (HL-60(TB)): -1% | growth at 10 µM (U-251 [8]): 27% | growth at 0.01 µM (MDA-MB-468): 94% | inhibition of growth at 10 µM (HT-29 [9]): 99.3% | growth at 100 µM (RPMI-8226): 45% | growth at 0.01 µM (SNB-75): 88% | growth at 0.01 µM (HT-29 [10]): 104% | growth at 1 µM (CAKI-1 [11]): 68% | growth at 1 µM [12]: 61% | inhibition of growth at 10 µM (U-251 [13]): 68.6% | inhibition of growth at 10 µM (SF-539): 70.5% | growth at 0.1 µM (OVCAR-3): 110% | growth at 100 µM (OVCAR-5): 45% | growth at 100 µM (HT-29 [14]): 9% | GI50 (NCI-H23 [15]): 2830 nM | TGI (NCI-H23 [15]): > 1000 nM | CC50 (NCI-H23 [15]; [16]): > 1000 nM
